Laboratory results: ChEMBL document CHEMBL1152304, “Alteration of the bis-tetrahydrofuran core stereochemistries in asimicin can affect the cytotoxicity” (J Med Chem, 2008)

Experiments:
[1] = system: HCT-116; assay: Cytotoxicity against human HCT116 cells assessed as surviving fraction at 0.001 ug/ml after 2 hrs; format: functional
Procedure, shortened: (§1)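 HCT-116 cells exposed to drug at 0.001-10 µg/mL for 2 h, 24 h or continuously (168 h). Surviving clonogenic cells counted. 90% kill (S10) used as comparison point.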

[2] = system: HCT-116; assay: Cytotoxicity against human HCT116 cells assessed as surviving fraction at 1 ug/ml after 2 hrs; format: functional; procedure, shortened: as §1
[3] = system: L1210; assay: Cytotoxicity against mouse L1210 cells at 0.94 ug by disk diffusion assay; format: functional
Procedure, shortened: (§2)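 15 µL of sample dried overnight on 6.5 mm filter disk. Disk placed near edge of 60 mm dish of cells plated in soft agar, incubated 7-10 days. Zone of inhibition measured from disk edge to start of normal-sized colony formation, disk diameter taken as 200 units. Overly toxic samples diluted 1:4 or 1:10 and retested.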

[4] = system: MC-38; assay: Cytotoxicity against mouse Colon 38 cells at 0.94 ug by disk diffusion assay; format: functional; procedure, shortened: as §2
[5] = system: HCT-116; assay: Cytotoxicity against human HCT116 cells assessed as surviving fraction at 10 ug/ml after 24 hrs; format: functional; procedure, shortened: as §1
[6] = Cytotoxicity against human CFU-GM cells at 3.75 ug by disk diffusion assay; format: functional; procedure, shortened: as §2
[7] = system: HCT-116; assay: Cytotoxicity against human HCT116 cells assessed as surviving fraction at 1 ug/ml after 168 hrs; format: functional; procedure, shortened: as §1
[8] = system: HCT-116; assay: Cytotoxicity against human HCT116 cells assessed as surviving fraction at 0.01 ug/ml after 2 hrs; format: functional; procedure, shortened: as §1
[9] = system: HCT-116; assay: Cytotoxicity against human HCT116 cells assessed as surviving fraction at 0.0001 ug/ml after 2 hrs; format: functional
[10] = system: HCT-116; assay: Cytotoxicity against human HCT116 cells assessed as surviving fraction at 0.1 ug/ml after 2 hrs; format: functional; procedure, shortened: as §1
[11] = system: HCT-116; assay: Cytotoxicity against human HCT116 cells; format: functional, cell-based
[12] = system: MC-38; assay: Cytotoxicity against mouse Colon 38 cells at 60 ug by disk diffusion assay; format: functional; procedure, shortened: as §2
[13] = Cytotoxicity against human CFU-GM cells at 15 ug by disk diffusion assay; format: functional; procedure, shortened: as §2
[14] = system: CCRF-CEM; assay: Cytotoxicity against human CEM cells at 15 ug by disk diffusion assay; format: functional; procedure, shortened: as §2
[15] = Cytotoxicity against human CFU-GM cells at 0.94 ug by disk diffusion assay; format: functional; procedure, shortened: as §2
[16] = system: HCT-116; assay: Cytotoxicity against human HCT116 cells assessed as surviving fraction at 0.001 ug/ml after 24 hrs; format: functional; procedure, shortened: as §1
[17] = system: HCT-116; assay: Cytotoxicity against human HCT116 cells assessed as surviving fraction at 0.1 ug/ml after 24 hrs; format: functional; procedure, shortened: as §1
[18] = system: L1210; assay: Cytotoxicity against mouse L1210 cells at 60 ug by disk diffusion assay; format: functional; procedure, shortened: as §2
[19] = system: HCT-116; assay: Cytotoxicity against human HCT116 cells assessed as surviving fraction at 10 ug/ml after 168 hrs; format: functional; procedure, shortened: as §1
[20] = system: HCT-116; assay: Cytotoxicity against human HCT116 cells at 15 ug by disk diffusion assay; format: functional; procedure, shortened: as §2
[21] = Cytotoxicity against human CFU-GM cells at 60 ug by disk diffusion assay; format: functional; procedure, shortened: as §2
[22] = Cytotoxicity against human H125M cells at 15 ug by disk diffusion assay; format: functional; procedure, shortened: as §2
[23] = system: HCT-116; assay: Cytotoxicity against human HCT116 cells assessed as surviving fraction at 10 ug/ml after 2 hrs; format: functional; procedure, shortened: as §1
[24] = system: HCT-116; assay: Cytotoxicity against human HCT116 cells assessed as surviving fraction at 0.1 ug/ml after 168 hrs; format: functional; procedure, shortened: as §1
[25] = system: HCT-116; assay: Cytotoxicity against human HCT116 cells assessed as surviving fraction at 0.01 ug/ml after 24 hrs; format: functional; procedure, shortened: as §1
[26] = system: HCT-116; assay: Cytotoxicity against human HCT116 cells assessed as surviving fraction at 1 ug/ml after 24 hrs; format: functional; procedure, shortened: as §1
[27] = system: HCT-116; assay: Cytotoxicity against human HCT116 cells assessed as surviving fraction at 0.0001 ug/ml after 168 hrs; format: functional
[28] = Inhibition of bovine heart mitochondrial complex1 activity; design: species or system Bos taurus
Procedure, shortened: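 Bovine heart submitochondrial particles, 15 µg/mL, in 0.25 M sucrose, 1 mM MgCl2, 50 mM phosphate pH 7.5. Inhibitor added at various concentrations and equilibrated 5 min. Reaction started with 150 µM NADH and followed spectrophotometrically at 340 nm. IC50 derived.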

[29] = system: MC-38; assay: Cytotoxicity against mouse Colon 38 cells at 3.75 ug by disk diffusion assay; format: functional; procedure, shortened: as §2
[30] = system: L1210; assay: Cytotoxicity against mouse L1210 cells at 3.75 ug by disk diffusion assay; format: functional; procedure, shortened: as §2
[31] = system: MC-38; assay: Cytotoxicity against mouse Colon 38 cells at 15 ug by disk diffusion assay; format: functional; procedure, shortened: as §2
[32] = system: HCT-116; assay: Cytotoxicity against human HCT116 cells assessed as surviving fraction at 0.01 ug/ml after 168 hrs; format: functional; procedure, shortened: as §1
[33] = system: HCT-116; assay: Cytotoxicity against human HCT116 cells assessed as surviving fraction at 0.0001 ug/ml after 24 hrs; format: functional
[34] = system: HCT-116; assay: Cytotoxicity against human HCT116 cells assessed as surviving fraction at 0.001 ug/ml after 168 hrs; format: functional; procedure, shortened: as §1
[35] = system: L1210; assay: Cytotoxicity against mouse L1210 cells at 15 ug by disk diffusion assay; format: functional; procedure, shortened: as §2

For `CCCCCCCCCCC(O)C1CCC(C2CCC(C(O)CCCCCCCC[C@H](O)CC3=C[C@@H](C)OC3=O)O2)O1` (stereo not given in full) [ASIMICIN], the Activity [1] was 0.94, the Activity [2] was 0.8 and the “inhibition zone (IZ)” value [3] was 150 Zone units. The “inhibition zone (IZ)” value [4] was 650 Zone units, the Activity [5] was 0.12 and the “inhibition zone (IZ)” value [6] was 500 Zone units. For the same molecule, the Activity [7] was 0.001, the Activity [8] was 0.8 and the Activity [9] was 0.97. For the same molecule, the Activity [10] was 0.98, the IC50 [11] was 0.51 nM and the “inhibition zone (IZ)” value [12] was 800 Zone units. For the same molecule, the “inhibition zone (IZ)” value [13] was 300 Zone units, the “inhibition zone (IZ)” value [14] was 200 Zone units and the “inhibition zone (IZ)” value [15] was 0 Zone units. The Activity [16] was 0.88, the Activity [17] was 0.54 and the “inhibition zone (IZ)” value [18] was 600 Zone units. For the same molecule, the Activity [19] was 0.001, the “inhibition zone (IZ)” value [20] was 600 Zone units and the “inhibition zone (IZ)” value [21] was 600 Zone units. The “inhibition zone (IZ)” value [22] was 300 Zone units, the Activity [23] was 0.66 and the Activity [24] was 0.001. The Activity [25] was 0.73, the Activity [26] was 0.48 and the Activity [27] was 0.66. The IC50 [28] was 1.2 nM, the “inhibition zone (IZ)” value [29] was 950 Zone units and the “inhibition zone (IZ)” value [30] was 400 Zone units. For the same molecule, the “inhibition zone (IZ)” value [31] was 900 Zone units, the Activity [32] was 0.001 and the Activity [33] was 1. For the same molecule, the Activity [34] was 0.001 and the “inhibition zone (IZ)” value [35] was 200 Zone units.
